From paper PMC2605016 (Structure (London, England : 1993), 2008)

Key:
[1] = CaM pull-down assay with lens membranes; type: binding, lamb; details: Ca^2+ treated lens pellets, molar excess EGTA, data not shown
Procedure, shortened: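 Lamb lens fiber-cell membranes (2mg/ml total protein) were incubated with recombinant vertebrate CaM (0.67mg/ml) in 10mM Tris pH 8.0, 10mM CaCl2 for 30 minutes at 37°C. Binding was stopped on ice, and free CaM was removed by centrifugation at 10,000xg with 4 pellet washes. Molar excess EGTA was then added to the Ca2+-treated pellets. CaM was detected by SDS-PAGE with silver staining and by western blot.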

[2] = biological target: 15N-CaM (Homo sapiens, UniProt P0DP23); assay: NMR titration of 15N-CaM with AQP0 peptides; type: binding, vertebrate; details: 25°C, pH 6.5, Ca^2+, data not shown
[3] = biological target: calmodulin (CaM); assay: 15N-HSQC NMR titration of 15N-CaM; details: reference: unmodified AQP0CBD peptide, second binding event (1:2); sites S235

## O=C(O)CN(CCOCCOCCN(CC(=O)O)CC(=O)O)CC(=O)O [EGTA]
[1]
  removal of membrane-bound CaM by EGTA: efficiently removed

## AQP0loop: peptide corresponding to a cytosolic AQP0 loop, residues 148–158, negative control (TYDERRNGRLG)
[2]
  interaction of control peptide with CaM: no interaction

## Aquaporin-0 (AQP0, MIP) 223-242 (from UniProt Q6J8I9) S235-P peptide, second binding event (1:2)
[3]
  KD: weaker; reference 6.5 ± 5.5 × 10−6
